Values after ≈ are worked out from the molar mass of the structure shown.
Columns and labels:
[1] = Tmax in plasma of patient with intracerebral and leptomeningeal tuberculosis at 400 […], po QD measured on day 3; assay type: ADME, organism-based; design: route oral; settings: human
Homo sapiens [2] = assay: Cardiotoxicity in patient with intracerebral and leptomeningeal tuberculosis assessed as QT prolongation at 400 […], po […]; assay type: toxicity, organism-based; design: route oral; settings: in vivo
[3] = AUC (0 to 24 hrs) in CSF of patient with intracerebral and leptomeningeal tuberculosis at 400 […], po QD measured on day 3; assay type: ADME, organism-based, Cerebrospinal fluid; design: time < 24 hr, dose 400 mg/kg, route oral; settings: human
[4] = fAUC (0 to 24 hrs) in plasma of patient with intracerebral and leptomeningeal tuberculosis at 800 […], po QD measured on day 3; assay type: ADME, organism-based; design: route oral; settings: human, in vivo
[5] = Cmax in CSF of patient with intracerebral and leptomeningeal tuberculosis at 800 […], po QD measured on day 3; assay type: ADME, organism-based, Cerebrospinal fluid; design: route oral; settings: human
Method in brief: (§1)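 Single patient on steady-state oral moxifloxacin, 400 or 800 mg once daily, sampled on day 3 of each dose. CSF was taken from an external lumbar drain and blood from a peripheral IV catheter into heparin tubes, predose and at 2, 4, 8, 12 and 24 h. Plasma was separated at 1,500 × g for 10 min at room temperature and stored at −20°C.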

[6] = Tmax in CSF of patient with intracerebral and leptomeningeal tuberculosis at 400 […], po QD measured on day 3; assay type: ADME, organism-based, Cerebrospinal fluid; design: route oral; settings: human
[7] = Cmax in plasma of patient with intracerebral and leptomeningeal tuberculosis at 400 […], po QD measured on day 3; assay type: ADME, organism-based; design: route oral; settings: human
[8] = AUC (0 to 24 hrs) in CSF of patient with intracerebral and leptomeningeal tuberculosis at 800 […], po QD measured on day 3; assay type: ADME, organism-based, Cerebrospinal fluid; design: time < 24 hr, route oral; settings: human; method in brief: as §1
[9] = fAUC (0 to 24 hrs) in plasma of patient with intracerebral and leptomeningeal tuberculosis at 400 […], po QD measured on day 3; assay type: ADME, organism-based; design: route oral; settings: human, in vivo
Homo sapiens [10] = assay: Hepatotoxicity in patient with intracerebral and leptomeningeal tuberculosis at 800 […], po QD measured on day 3; assay type: toxicity, organism-based; design: route oral; settings: in vivo
Method in brief: (§2)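 Safety was monitored during oral once-daily treatment at 400 and then 800 mg. QTc was tracked by ECG, and blood samples were taken for renal and liver function tests.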

[11] = Tmax in CSF of patient with intracerebral and leptomeningeal tuberculosis at 800 […], po QD measured on day 3; assay type: ADME, organism-based, Cerebrospinal fluid; design: route oral; settings: human
Homo sapiens [12] = assay: Renal toxicity in patient with intracerebral and leptomeningeal tuberculosis at 800 […], po QD measured on day 3; assay type: organism-based; design: route oral; settings: in vivo
[13] = Cmax in CSF of patient with intracerebral and leptomeningeal tuberculosis at 400 […], po QD measured on day 3; assay type: ADME, organism-based, Cerebrospinal fluid; design: route oral; settings: human
Homo sapiens [14] = assay: Hepatotoxicity in patient with intracerebral and leptomeningeal tuberculosis at 400 […], po QD measured on day 3; assay type: toxicity, organism-based; design: route oral; settings: in vivo
[15] = AUC (0 to 24 hrs) in plasma of patient with intracerebral and leptomeningeal tuberculosis at 400 […], po QD measured on day 3; assay type: ADME, organism-based; design: time < 24 hr, route oral; settings: human
Method in brief: (§3)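 Single patient with intracerebral and leptomeningeal TB without active meningitis. Oral dosing once daily at 400 mg, then 800 mg, each sampled at steady state on day 3. Blood and CSF were drawn through a peripheral intravenous catheter and an external lumbar drain into heparin tubes. Sampling was predose and at 2, 4, 8, 12 and 24 h. Plasma was spun 1,500 × g for 10 min at room temperature and stored at −20°C.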

[16] = test system: Mycobacterium tuberculosis; assay: Antimicrobial activity against Mycobacterium tuberculosis; assay type: functional
Method in brief: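 MIC for the patient's isolate was determined by the Middlebrook 7H10 agar dilution method. It was used to calculate AUC0-24/MIC ratios.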

[17] = fAUC (0 to 24 hrs) in CSF of patient with intracerebral and leptomeningeal tuberculosis at 400 […], po QD measured on day 3; assay type: ADME, organism-based, Cerebrospinal fluid; design: route oral; settings: human, in vivo
Method in brief: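 Same patient and sampling: oral 400 or 800 mg once daily at steady state, day 3 of each dose, predose to 24 h, with CSF from a lumbar drain and heparinized blood from an IV catheter. Free AUC0-24 was calculated assuming 40% protein binding.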

Homo sapiens [18] = assay: Cardiotoxicity in patient with intracerebral and leptomeningeal tuberculosis assessed as QT prolongation at 800 […], po […]; assay type: toxicity, organism-based; design: route oral; settings: in vivo
[19] = Tmax in plasma of patient with intracerebral and leptomeningeal tuberculosis at 800 […], po QD measured on day 3; assay type: ADME, organism-based; design: route oral; settings: human
[20] = fAUC (0 to 24 hrs) in CSF of patient with intracerebral and leptomeningeal tuberculosis at 800 […], po QD measured on day 3; assay type: ADME, organism-based, Cerebrospinal fluid; design: dose 800 mg/kg, route oral; settings: human, in vivo
[21] = Cmax in plasma of patient with intracerebral and leptomeningeal tuberculosis at 800 […], po QD measured on day 3; assay type: ADME, organism-based; design: route oral; settings: human; method in brief: as §3
[22] = AUC (0 to 24 hrs) in plasma of patient with intracerebral and leptomeningeal tuberculosis at 800 […], po QD measured on day 3; assay type: ADME, organism-based; design: time < 24 hr, route oral; settings: human
Homo sapiens [23] = assay: Renal toxicity in patient with intracerebral and leptomeningeal tuberculosis at 400 […], po QD measured on day 3; assay type: organism-based; design: route oral; settings: in vivo; method in brief: as §2

## COc1c(N2C[C@@H]3CCCN[C@@H]3C2)c(F)cc2c(=O)c(C(=O)O)cn(C3CC3)c12 [MOXIFLOXACIN]
[1]
  Tmax: 2 h
Homo sapiens [2]
  Activity: Non-toxic
[3]
  AUC at 24 h: 8400 ng·h/mL
[4]
  fAUC: 11600 ng·h/mL
[5]
  Cmax: 1420 ng/mL
[6]
  Tmax: 4 h
[7]
  Cmax: 1060 ng/mL
[8]
  AUC at 24 h: 14300 ng·h/mL
[9]
  fAUC: 5300 ng·h/mL
Homo sapiens [10]
  Activity: Non-toxic
[11]
  Tmax: 4 h
Homo sapiens [12]
  Activity: Non-toxic
[13]
  Cmax: 616 ng/mL
Homo sapiens [14]
  Activity: Non-toxic
[15]
  AUC at 24 h: 8900 ng·h/mL
[16]
  MIC: 0.15 µg/mL (≈ 0.374 µM)
[17]
  fAUC: 8400 ng·h/mL
Homo sapiens [18]
  Activity: Non-toxic
[19]
  Tmax: 2 h
[20]
  fAUC: 14300 ng·h/mL
[21]
  Cmax: 2450 ng/mL
[22]
  AUC at 24 h: 19400 ng·h/mL
Homo sapiens [23]
  Activity: Non-toxic

From ChEMBL document CHEMBL1255350, “Plasma and cerebrospinal fluid pharmacokinetics of moxifloxacin in a patient with tuberculous meningitis” (Antimicrob Agents Chemother, 2008)
